Most compounds without a hit are left out; they make up all but 2.3% or so of the library.
PME-1 inh = PME-1 inhibitors via competitive probe labeling, primary screen, biochemical, fluorescence polarization, FP-Rh probe, HTS | Protein phosphatase methylesterase 1 (Homo sapiens), Q9Y570 | inhibition, % at 5.9 µM | recombinant PME-1 | 320,000 tested, 0.53% active;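 active = inhibition above the campaign mean of all compounds plus 3 SD, cut at about 26% in these data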;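 note: competitive labeling of PME-1 active site by serine hydrolase directed probe; 0% = PME-1 with DMSO and 100% = wells lacking PME-1 enzyme; inhibitors block probe labeling so polarization falls and inhibition rises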
PRMT1 inh = PRMT1 methyltransferase inhibitors, primary screen, biochemical, fluorescence polarization; inhibition, % at 2.79 µM; Protein arginine N-methyltransferase 1 (Homo sapiens), Q99873; 370,000 tested, 1.3% active; recombinant PRMT1, activity-based probe fluorescence polarization;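 active = inhibition above about 21% made by adding two undisclosed values, limit read from the data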
RBBP9 inhibitor = human RBBP9 inhibitors, primary screen, biochemical, fluorescence polarization, FP-Rh probe, HTS; Serine hydrolase RBBP9 (Homo sapiens), O75884; recombinant RBBP9; inhibition, % at 7.94 µM; 220,000 tested, 0.2% active; AID 1515, 2009;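 active = inhibition above the campaign mean of all tested compounds plus 3 SD, cut at about 14% in these data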;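 note: plate controls were DMSO wells with RBBP9 for no effect and wells lacking RBBP9 protein for full effect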
Target sequence (O75884 whole entry, looked up): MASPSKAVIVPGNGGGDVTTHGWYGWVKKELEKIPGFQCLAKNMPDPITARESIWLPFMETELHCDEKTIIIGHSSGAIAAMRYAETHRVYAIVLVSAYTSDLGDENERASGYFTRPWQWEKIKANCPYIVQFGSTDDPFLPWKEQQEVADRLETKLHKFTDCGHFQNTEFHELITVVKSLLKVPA
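Measured by – fluorescence polarization · Test system – RBBP9 protein · Input – 2.5 µM RBBP9 dispensing solution, before mixing · Measure – percent inhibition from mP, scaled between DMSO and no-protein wells · Benchmarks – DMSO-treated enzyme wells and wells lacking RBBP9 · Times – preincubation 30 min plus labeling 45 min at 25 °C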
GSTO1 counter = inhibitors of recombinant GSTO1, primary screen, counter-screen for RBBP9 inhibitor project, biochemical, fluorescence polarization; Glutathione S-transferase omega-1 (Homo sapiens), P78417; activity-based probe fluorescence polarization; inhibition, % at 5.96 µM; 300,000 tested, 1.1% active;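 active = inhibition above the campaign mean inhibition plus 3 SD, cut at about 35% in these data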;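 note: 0% = GSTO1-1 with DMSO and 100% = wells lacking GSTO1-1 enzyme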
Target sequence (P78417 whole entry, looked up): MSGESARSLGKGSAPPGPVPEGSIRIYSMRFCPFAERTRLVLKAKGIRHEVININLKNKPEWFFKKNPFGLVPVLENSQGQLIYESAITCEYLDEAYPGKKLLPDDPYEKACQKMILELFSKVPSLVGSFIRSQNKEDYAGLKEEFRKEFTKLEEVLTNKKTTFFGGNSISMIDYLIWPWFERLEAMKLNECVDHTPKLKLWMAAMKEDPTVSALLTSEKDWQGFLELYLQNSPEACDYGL
PAD4 FP inh = human PAD4 inhibitors, primary screen, biochemical, fluorescence polarization, 1536-well format. Protein-arginine deiminase type-4 (Homo sapiens), Q9UM07. recombinant PAD4, RCA probe fluorescence polarization. inhibition, % at 6.36 µM. 330,000 tested, 0.41% active;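 active = percent inhibition above a cutoff equal to the mean of all tested compounds plus 3 SD, cut at about 15% in these data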;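 note: 0% = PAD4 with RCA probe and DMSO and 100% = probe without PAD4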
Fam108B inh = mouse Fam108B serine hydrolase inhibitors, primary screen, counter-screen for RBBP9 inhibitor project, biochemical, fluorescence polarization; recombinant Fam108B, FP-Rh probe fluorescence polarization; inhibition, % at 9.51 µM; 300,000 tested, 0.33% active; AID 1947, 2009;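 active = inhibition above the screen mean inhibition plus 3 SD, computed separately per campaign, cut at about 18% in these data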;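 note: inhibitors lower polarization as less probe binds the enzyme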
PRMT1 inh conf = PRMT1 methyltransferase inhibitors, confirmation, biochemical, fluorescence polarization, triplicate; 3,300 tested, 42% active; shares compounds with PRMT1 inh; recombinant His-PRMT1, activity-based probe fluorescence polarization; inhibition, % at 2.79 µM; AID 687036, 2013;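 active = mean inhibition across replicates above the hit cutoff derived for the earlier primary screen, cut at about 22% in these data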
The depositor's hits bear a star; . = not tested or not shown.

SMILES	PME-1 inh	PRMT1 inh	RBBP9 inhibitor	GSTO1 counter	PAD4 FP inh	Fam108B inh	PRMT1 inh conf
Cc1ccc2[nH]c3c(c2c1)CN(C(=O)CN1CCN(Cc2ccc4c(c2)OCO4)CC1)CC3	1.8	-1.0	-2.2	12.2	0.0	8.6	.
Cc1ccc(NC(=S)NCC2CCN(C(C)c3ccccc3)C2)cc1 (stereo not drawn)	6.6	-0.7	-5.7	-3.4	-0.9	3.8	.
Cc1ccnc(NC(=S)N2CC3CN(c4cccc(C(F)(F)F)c4)CC3C2)c1 (stereo not drawn)	.	25.4*	.	.	.	.	22.8*
Cc1ccc(N2CSC3=C(C#N)C(c4cccs4)CC(=O)N3C2)cc1 (stereo not drawn)	-4.6	52.1*	2.3	4.3	-23.5	-3.1	34.2*
Cc1ccc(/C=C2\C(=O)Nc3ccccc32)o1	-1.2	60.0*	-4.3	-4.6	-2.7	1.7	8.9
O=S(=O)(c1ccccc1)c1nc(-c2ccco2)oc1NCc1ccco1	7.5	3.6	-2.4	3.1	2.0	-3.7	.
Cc1cccc(N2CCN(C(=O)C3COc4ccccc4O3)CC2)c1C (stereo not drawn)	-0.5	0.8	-9.8	-2.8	-2.0	-2.3	.
CCCOc1ccc(N2C(=O)CC(NCCc3ccc(S(N)(=O)=O)cc3)C2=O)cc1 (stereo not drawn)	0.3	50.9*	-1.1	-6.7	3.7	-1.0	-2.4
CC(=O)Nc1ccc(Sc2ccc([N+](=O)[O-])o2)cc1	.	34.1*	.	.	.	.	35.8*
O=C(Nc1ccc(Cl)cc1Cl)c1cc2ccccc2o1	3.5	6.8	.	-0.9	-0.1	4.8	.
Cc1sc(NC(=O)CSc2nnc(C)c(=O)[nH]2)c(C#N)c1C	2.9	26.6*	5.3	33.0	1.8	1.0	23.7*
CN(C)c1ccc2c(O)cc(=O)n(C)c2c1	9.4	2.8	2.2	21.3	-6.5	-1.4	.
COc1cccc(Cn2cnc(-c3ccccc3OC)c2-c2ccco2)c1	.	31.9*	.	.	.	.	5.3
Cc1ccc(S(=O)(=O)CC(N)=O)cc1	-4.5	-1.3	-3.8	-2.8	2.8	-4.1	.
Cc1ccc(N=C2C(=O)Nc3ccccc32)cc1	-3.8	-0.7	.	1.0	0.0	-3.5	.
CCC(C)N(C(=O)CN1C(=O)NC2(CCc3ccccc32)C1=O)C1CCS(=O)(=O)C1 (stereo not drawn)	2.1	-4.0	.	.	-0.6	.	.
O=C1c2ccccc2S(=O)(=O)c2cc(N3CCN(C(=O)c4ccccc4)CC3)ccc21	-1.4	-0.5	.	-1.3	-0.6	-2.1	.
Cc1ccccc1/C=N/n1c(-c2cc(-c3ccccc3)n[nH]2)n[nH]c1=S	19.8	15.9	-14.7	-9.8	2.4	0.7	.
CCN(CC)c1ccc(/C=N/NC(=O)c2cccc(S(=O)(=O)Nc3ccccc3OC)c2)cc1	10.7	2.7	-9.8	1.3	-2.9	3.2	.
Cc1cc[n+](-c2[nH]c(=O)sc2/C=N/N=C(\[O-])c2ccccc2)cc1C	.	62.4*	-5.7	.	.	.	38.3*
CC(=O)c1c(N2CCN(C(=O)c3ccco3)CC2)nc(=S)n(-c2ccccc2)c1C	3.6	36.1*	2.1	3.8	-0.9	3.8	39.0*
Cc1ccc(S(=O)(=O)Nc2c(O)ccc3ccccc23)cc1	6.2	.	.	23.3	-12.8	2.1	.
CC1(C)C2CCC(CN=C(N)CSS(=O)(=O)O)C1C2 (stereo not drawn)	.	88.3*	.	.	.	.	68.7*
N#Cc1c(SCC(=O)Nc2ccc(C(F)(F)F)cc2)sc2c(O)cc(=O)[nH]c12	-9.8	14.5	.	15.4	0.3	0.4	.
CCOC(=S)SCc1cn2ccc(C)cc2n1	-0.3	41.7*	-8.1	5.0	3.3	10.7	26.4*
SMILES	PME-1 inh	PRMT1 inh	RBBP9 inhibitor	GSTO1 counter	PAD4 FP inh	Fam108B inh	PRMT1 inh conf
O=C(O)c1cccc(Nc2cc(Cl)c3nonc3c2[N+](=O)[O-])c1	9.3	53.5*	3.8	-9.1	-0.7	1.6	49.4*
COCCn1c(C)cc(C(=O)CSc2ccc3ccccc3n2)c1C	3.9	35.3*	-6.5	-0.9	-18.6	-4.0	-2.5
COCc1[nH]c(=S)c(C#N)cc1C(=O)OC	-1.2	35.0*	0.9	17.0	3.3	-0.7	10.8
Cc1cc(/C=C2\Sc3ccccc3N2C)cc(C)[n+]1CC1CCCO1 (stereo not drawn)	.	100.3*	-3.9	.	.	.	-1.4
COc1ccc2cc3c(N)nn(C(=O)Cc4ccccc4OC)c3nc2c1	0.1	-3.5	-5.3	3.1	-0.8	1.4	.
CCn1c(SCC(=O)c2ccccc2)nc2sc3c(c2c1=O)CCN(C)C3	5.4	55.0*	-15.7	-4.0	4.6	-1.2	14.4
Cc1ccc2[nH]c3ccccc3c(=O)c2c1	6.5	2.9	.	-4.8	2.2	-2.1	.
CC(=O)Nc1ccc(SCCN2CC[C@@H](C(C)(C)C)CCC2=O)cc1	0.9	41.4*	.	.	6.9	.	42.9*
CCOC(=O)N(C)OC(=O)Nc1ccc(Cl)c(Cl)c1	-9.4	35.3*	-10.8	6.4	-2.3	-3.6	35.9*
N#Cc1c(N(CCO)CCO)nc(N)c2c(N)nc3c(c12)CC(=O)N3CC1CCCO1 (stereo not drawn)	-5.2	29.7*	-0.9	32.1	1.4	3.1	14.3
COc1ccccc1CCNC(=O)C(=O)NCC1OCCN1S(=O)(=O)c1ccccc1 (stereo not drawn)	-2.6	-1.6	.	-2.4	0.8	-3.5	.
CC(=O)CCc1oc2ccc(NC(C)=O)cc2c1-c1ccc(C)o1	4.5	.	-10.7	1.9	-0.4	1.4	.
COc1cc2c(cc1NC(=S)Nc1cccc3ccccc13)oc1ccccc12	22.4	4.0	1.2	3.6	-3.2	14.3	.
CC(=O)c1c(C)[nH]c(C(=O)OCC(=O)NCc2ccc(Cl)cc2)c1C	6.0	168.2*	.	.	-6.7	.	-2.3
CN(C)C(=O)c1cccc(-c2cnc3c(NC=O)cc(-c4ccccc4N(C)C)cn23)c1	.	137.3*	.	.	.	.	29.1*
Cc1c(NS(=O)(=O)c2cc(C(=O)NCc3cccc(Cl)c3)ccc2Cl)c(=O)n(-c2ccccc2)n1C	.	-3.3	.	.	.	.	.
CCN(CC)C(=O)c1sc(NC(=O)Cc2cccs2)c(C#N)c1C	0.1	-2.6	-3.7	2.8	-1.3	-1.1	.

Assay outcomes as filed in PubChem BioAssay.
